Where a SMILES comes first, the peptide text is derived from it.
Columns and labels:
[1] = biological target: T1, Pituitary adenylate cyclase-activating polypeptide type I receptor (Homo sapiens, UniProt P41586); assay: Agonist activity at human recombinant PAC1 receptor expressed in CHO cells assessed as PACAP38-induced calcium mobilization by FLIPR assay relative to PACAP38; type: functional, cell-based
Outline: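 CHO cells stably expressing recombinant human PAC1, plated 24 h before assay, loaded with fluo-4 AM for 60 min at 37 °C in the dark, then rinsed into HBSS for 15 min at 37 °C. Peptide was added 18 s into a 150 s read (ex 480/em 525 nm), at final concentrations of 1 × 10-12 to 1 × 10^-5 M. Response was normalised to 1 × 10^-5 M PACAP38 on each plate. EC50 and efficacy came from nonlinear regression; 4-10 independent assays in duplicate.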
Target sequence in this assay (P41586 21-468 limits assumed): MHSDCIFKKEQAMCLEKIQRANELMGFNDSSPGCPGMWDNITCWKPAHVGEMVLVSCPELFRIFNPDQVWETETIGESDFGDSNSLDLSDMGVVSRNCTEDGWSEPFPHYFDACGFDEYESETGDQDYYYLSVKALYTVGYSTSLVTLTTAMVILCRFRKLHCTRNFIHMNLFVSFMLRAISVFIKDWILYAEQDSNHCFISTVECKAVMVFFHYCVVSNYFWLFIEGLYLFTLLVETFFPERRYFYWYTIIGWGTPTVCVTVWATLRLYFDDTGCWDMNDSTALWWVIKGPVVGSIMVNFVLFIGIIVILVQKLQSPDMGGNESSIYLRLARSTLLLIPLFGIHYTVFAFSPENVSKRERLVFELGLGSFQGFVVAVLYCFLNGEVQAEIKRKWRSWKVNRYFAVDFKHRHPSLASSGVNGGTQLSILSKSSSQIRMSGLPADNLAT

[2] = biological target: T1, Pituitary adenylate cyclase-activating polypeptide type I receptor; assay: Agonist activity at human recombinant PAC1 receptor expressed in CHO cells assessed as PACAP38-induced calcium mobilization by FLIPR assay; type: functional, cell-based
Outline: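 CHO cells stably expressing recombinant human PAC1, plated 24 h before assay, loaded with fluo-4 AM for 60 min at 37 °C in the dark, then rinsed into HBSS for 15 min at 37 °C. EC50 and efficacy came from nonlinear regression; 4-10 independent assays in duplicate.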
Target sequence in this assay (P41586 whole entry): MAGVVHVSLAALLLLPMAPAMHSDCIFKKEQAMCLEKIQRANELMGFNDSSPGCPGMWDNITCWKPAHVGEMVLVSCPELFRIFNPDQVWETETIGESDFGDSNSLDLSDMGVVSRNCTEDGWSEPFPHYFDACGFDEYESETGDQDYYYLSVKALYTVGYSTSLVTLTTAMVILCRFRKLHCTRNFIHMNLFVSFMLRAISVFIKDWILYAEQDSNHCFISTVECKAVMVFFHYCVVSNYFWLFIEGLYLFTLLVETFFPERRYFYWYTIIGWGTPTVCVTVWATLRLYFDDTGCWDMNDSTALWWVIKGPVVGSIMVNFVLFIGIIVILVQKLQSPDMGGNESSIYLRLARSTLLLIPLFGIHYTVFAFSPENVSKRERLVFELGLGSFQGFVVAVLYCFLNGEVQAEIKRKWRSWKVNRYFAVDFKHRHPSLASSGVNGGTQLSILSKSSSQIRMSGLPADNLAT

[3] = biological target: T1, Pituitary adenylate cyclase-activating polypeptide type I receptor; assay: Displacement of [125I]Ac-PACAP27 from human recombinant PAC1 receptor expressed in CHO cells by gamma- counter; type: cell-based
Target sequence in this assay (P41586 whole entry): as above

| Emax [1] [%] | EC50 [2] [nM] | IC50 [3] [nM] | Compound |
| --- | --- | --- | --- |
| 89.3 | 4.1 | 8.5 | CC[C@H](C)[C@H](NC(=O)CNC(=O)[C@H](CC(=O)O)NC(=O)[C@@H]1CCCN1C(=O)[C@@H](N)Cc1cnc[nH]1)C(=O)N[C@@H](Cc1ccccc1)C(=O)N[C@H](C(=O)N[C@@H](CC(=O)O)C(=O)N[C@@H](CO)C(=O)N[C@@H](Cc1ccc(O)cc1)C(=O)N[C@@H](CO)C(=O)N[C@@H](CCCNC(=N)N)C(=O)N[C@@H](Cc1ccc(O)cc1)C(=O)N[C@@H](CCCNC(=N)N)C(=O)N[C@@H](CCCCN)C(=O)N[C@@H](CCC(N)=O)C(=O)N[C@@H](CCSC)C(=O)N[C@@H](C)C(=O)N[C@H](C(=O)N[C@@H](CCCCN)C(=O)N[C@@H](CCCCN)C(=O)N[C@@H](Cc1ccc(O)cc1)C(=O)N[C@@H](CC(C)C)C(=O)N[C@@H](C)C(=O)N[C@@H](C)C(=O)N[C@H](C(=O)N[C@@H](CC(C)C)C(=O)NCC(=O)N[C@@H](CCCCN)C(=O)N[C@@H](CCCNC(=N)N)C(=O)N[C@@H](Cc1ccc(O)cc1)C(=O)N[C@@H](CCCCN)C(=O)N[C@@H](CCC(N)=O)C(=O)N[C@@H](CCCNC(=N)N)C(=O)N[C@H](C(=O)N[C@@H](CCCCN)C(=O)N[C@@H](CC(N)=O)C(=O)N[C@@H](CCCCN)C(N)=O)C(C)C)C(C)C)C(C)C)[C@@H](C)O |
| 99.2 | 39.8 | 60.7 | CSCC[C@H](NC(=O)[C@H](CCC(N)=O)NC(=O)[C@H](CCCCN)NC(=O)[C@H](CCCNC(=N)N)NC(=O)[C@H](Cc1ccc(O)cc1)NC(=O)[C@H](CCCNC(=N)N)NC(=O)[C@H](CO)NC(=O)[C@H](Cc1ccc(O)cc1)NC(=O)[C@H](CO)NC(=O)[C@H](CC(=O)O)NC(=O)[C@@H](NC(=O)[C@H](Cc1ccccc1)NC(=O)[C@H](C)NC(=O)CNC(=O)[C@H](CC(=O)O)NC(=O)[C@H](CO)NC(=O)[C@@H](N)Cc1cnc[nH]1)[C@@H](C)O)C(=O)N[C@@H](C)C(=O)N[C@H](C(=O)N[C@@H](CCCCN)C(=O)N[C@@H](CCCCN)C(=O)N[C@@H](Cc1ccc(O)cc1)C(=O)N[C@@H](CC(C)C)C(=O)N[C@@H](C)C(=O)N[C@@H](C)C(=O)N[C@H](C(=O)N[C@@H](CC(C)C)C(N)=O)C(C)C)C(C)C |
| 18.4 | 538 | 602 | CC[C@H](C)[C@H](NC(=O)CNC(=O)[C@H](C)NC(=O)[C@H](CO)NC(=O)[C@@H](N)Cc1cnc[nH]1)C(=O)N[C@@H](Cc1ccccc1)C(=O)N[C@H](C(=O)N[C@@H](CC(=O)O)C(=O)N[C@@H](CO)C(=O)N[C@@H](Cc1ccc(O)cc1)C(=O)N[C@@H](CO)C(=O)N[C@@H](CCCNC(=N)N)C(=O)N[C@@H](Cc1ccc(O)cc1)C(=O)N[C@@H](CCCNC(=N)N)C(=O)N[C@@H](CCCCN)C(=O)N[C@@H](CCC(N)=O)C(=O)N[C@@H](CCSC)C(=O)N[C@@H](C)C(=O)N[C@H](C(=O)N[C@@H](CCCCN)C(=O)N[C@@H](CCCCN)C(=O)N[C@@H](Cc1ccc(O)cc1)C(=O)N[C@@H](CC(C)C)C(=O)N[C@@H](C)C(=O)N[C@@H](C)C(=O)N[C@H](C(=O)N[C@@H](CC(C)C)C(N)=O)C(C)C)C(C)C)[C@@H](C)O |
| 105 | 5.1 | 7.9 | CC[C@H](C)[C@H](NC(=O)CNC(=O)[C@H](CC(=O)O)NC(=O)[C@H](C)NC(=O)[C@@H](N)Cc1cnc[nH]1)C(=O)N[C@@H](Cc1ccccc1)C(=O)N[C@H](C(=O)N[C@@H](CC(=O)O)C(=O)N[C@@H](CO)C(=O)N[C@@H](Cc1ccc(O)cc1)C(=O)N[C@@H](CO)C(=O)N[C@@H](CCCNC(=N)N)C(=O)N[C@@H](Cc1ccc(O)cc1)C(=O)N[C@@H](CCCNC(=N)N)C(=O)N[C@@H](CCCCN)C(=O)N[C@@H](CCC(N)=O)C(=O)N[C@@H](CCSC)C(=O)N[C@@H](C)C(=O)N[C@H](C(=O)N[C@@H](CCCCN)C(=O)N[C@@H](CCCCN)C(=O)N[C@@H](Cc1ccc(O)cc1)C(=O)N[C@@H](CC(C)C)C(=O)N[C@@H](C)C(=O)N[C@@H](C)C(=O)N[C@H](C(=O)N[C@@H](CC(C)C)C(=O)NCC(=O)N[C@@H](CCCCN)C(=O)N[C@@H](CCCNC(=N)N)C(=O)N[C@@H](Cc1ccc(O)cc1)C(=O)N[C@@H](CCCCN)C(=O)N[C@@H](CCC(N)=O)C(=O)N[C@@H](CCCNC(=N)N)C(=O)N[C@H](C(=O)N[C@@H](CCCCN)C(=O)N[C@@H](CC(N)=O)C(=O)N[C@@H](CCCCN)C(N)=O)C(C)C)C(C)C)C(C)C)[C@@H](C)O (H-HADGIFTDSYSRYRKQMAVKKYLAAVLGKRYKQRVKNK-NH2) |
| 104 | 1 | 4.5 | CC[C@H](C)[C@H](NC(=O)CNC(=O)[C@H](CC(=O)O)NC(=O)[C@H](CO)NC(=O)[C@@H](N)Cc1cnc[nH]1)C(=O)N[C@@H](Cc1ccc(-c2ccccc2)cc1)C(=O)N[C@H](C(=O)N[C@@H](CC(=O)O)C(=O)N[C@@H](CO)C(=O)N[C@@H](Cc1ccc(O)cc1)C(=O)N[C@@H](CO)C(=O)N[C@@H](CCCNC(=N)N)C(=O)N[C@@H](Cc1ccc(O)cc1)C(=O)N[C@@H](CCCNC(=N)N)C(=O)N[C@@H](CCCCN)C(=O)N[C@@H](CCC(N)=O)C(=O)N[C@@H](CCSC)C(=O)N[C@@H](C)C(=O)N[C@H](C(=O)N[C@@H](CCCCN)C(=O)N[C@@H](CCCCN)C(=O)N[C@@H](Cc1ccc(O)cc1)C(=O)N[C@@H](CC(C)C)C(=O)N[C@@H](C)C(=O)N[C@@H](C)C(=O)N[C@H](C(=O)N[C@@H](CC(C)C)C(N)=O)C(C)C)C(C)C)[C@@H](C)O |
| 99.4 | 2.7 | 6.7 | CC[C@H](C)[C@H](NC(=O)CNC(=O)[C@H](CC(=O)O)NC(=O)[C@H](CO)NC(=O)[C@@H](N)Cc1cnc[nH]1)C(=O)N[C@@H](Cc1ccc(O)cc1)C(=O)N[C@H](C(=O)N[C@@H](CC(=O)O)C(=O)N[C@@H](CO)C(=O)N[C@@H](Cc1ccc(O)cc1)C(=O)N[C@@H](CO)C(=O)N[C@@H](CCCNC(=N)N)C(=O)N[C@@H](Cc1ccc(O)cc1)C(=O)N[C@@H](CCCNC(=N)N)C(=O)N[C@@H](CCCCN)C(=O)N[C@@H](CCC(N)=O)C(=O)N[C@@H](CCSC)C(=O)N[C@@H](C)C(=O)N[C@H](C(=O)N[C@@H](CCCCN)C(=O)N[C@@H](CCCCN)C(=O)N[C@@H](Cc1ccc(O)cc1)C(=O)N[C@@H](CC(C)C)C(=O)N[C@@H](C)C(=O)N[C@@H](C)C(=O)N[C@H](C(=O)N[C@@H](CC(C)C)C(=O)NCC(=O)N[C@@H](CCCCN)C(=O)N[C@@H](CCCNC(=N)N)C(=O)N[C@@H](Cc1ccc(O)cc1)C(=O)N[C@@H](CCCCN)C(=O)N[C@@H](CCC(N)=O)C(=O)N[C@@H](CCCNC(=N)N)C(=O)N[C@H](C(=O)N[C@@H](CCCCN)C(=O)N[C@@H](CC(N)=O)C(=O)N[C@@H](CCCCN)C(N)=O)C(C)C)C(C)C)C(C)C)[C@@H](C)O (H-HSDGIYTDSYSRYRKQMAVKKYLAAVLGKRYKQRVKNK-NH2) |
| 98.1 | 6.8 | 5.1 | CC[C@H](C)[C@H](NC(=O)CNC(=O)[C@H](CC(=O)O)NC(=O)[C@H](C)NC(=O)[C@@H](N)Cc1cnc[nH]1)C(=O)N[C@@H](Cc1ccccc1)C(=O)N[C@H](C(=O)N[C@@H](CC(=O)O)C(=O)N[C@@H](CO)C(=O)N[C@@H](Cc1ccc(O)cc1)C(=O)N[C@@H](CO)C(=O)N[C@@H](CCCNC(=N)N)C(=O)N[C@@H](Cc1ccc(O)cc1)C(=O)N[C@@H](CCCNC(=N)N)C(=O)N[C@@H](CCCCN)C(=O)N[C@@H](CCC(N)=O)C(=O)N[C@@H](CCSC)C(=O)N[C@@H](C)C(=O)N[C@H](C(=O)N[C@@H](CCCCN)C(=O)N[C@@H](CCCCN)C(=O)N[C@@H](Cc1ccc(O)cc1)C(=O)N[C@@H](CC(C)C)C(=O)N[C@@H](C)C(=O)N[C@@H](C)C(=O)N[C@H](C(=O)N[C@@H](CC(C)C)C(N)=O)C(C)C)C(C)C)[C@@H](C)O |
| 90.5 | 20.6 | 10.6 | CC[C@H](C)[C@H](NC(=O)CNC(=O)[C@H](CCC(=O)O)NC(=O)[C@H](CO)NC(=O)[C@@H](N)Cc1cnc[nH]1)C(=O)N[C@@H](Cc1ccccc1)C(=O)N[C@H](C(=O)N[C@@H](CC(=O)O)C(=O)N[C@@H](CO)C(=O)N[C@@H](Cc1ccc(O)cc1)C(=O)N[C@@H](CO)C(=O)N[C@@H](CCCNC(=N)N)C(=O)N[C@@H](Cc1ccc(O)cc1)C(=O)N[C@@H](CCCNC(=N)N)C(=O)N[C@@H](CCCCN)C(=O)N[C@@H](CCC(N)=O)C(=O)N[C@@H](CCSC)C(=O)N[C@@H](C)C(=O)N[C@H](C(=O)N[C@@H](CCCCN)C(=O)N[C@@H](CCCCN)C(=O)N[C@@H](Cc1ccc(O)cc1)C(=O)N[C@@H](CC(C)C)C(=O)N[C@@H](C)C(=O)N[C@@H](C)C(=O)N[C@H](C(=O)N[C@@H](CC(C)C)C(N)=O)C(C)C)C(C)C)[C@@H](C)O |
| 93.2 | 1840 | 951 | CC[C@H](C)[C@H](NC(=O)CNC(=O)[C@H](CC(=O)O)NC(=O)[C@H](CO)NC(=O)[C@@H](N)Cc1cnc[nH]1)C(=O)N[C@H](Cc1ccccc1)C(=O)N[C@H](C(=O)N[C@@H](CC(=O)O)C(=O)N[C@@H](CO)C(=O)N[C@@H](Cc1ccc(O)cc1)C(=O)N[C@@H](CO)C(=O)N[C@@H](CCCNC(=N)N)C(=O)N[C@@H](Cc1ccc(O)cc1)C(=O)N[C@@H](CCCNC(=N)N)C(=O)N[C@@H](CCCCN)C(=O)N[C@@H](CCC(N)=O)C(=O)N[C@@H](CCSC)C(=O)N[C@@H](C)C(=O)N[C@H](C(=O)N[C@@H](CCCCN)C(=O)N[C@@H](CCCCN)C(=O)N[C@@H](Cc1ccc(O)cc1)C(=O)N[C@@H](CC(C)C)C(=O)N[C@@H](C)C(=O)N[C@@H](C)C(=O)N[C@H](C(=O)N[C@@H](CC(C)C)C(=O)NCC(=O)N[C@@H](CCCCN)C(=O)N[C@@H](CCCNC(=N)N)C(=O)N[C@@H](Cc1ccc(O)cc1)C(=O)N[C@@H](CCCCN)C(=O)N[C@@H](CCC(N)=O)C(=O)N[C@@H](CCCNC(=N)N)C(=O)N[C@H](C(=O)N[C@@H](CCCCN)C(=O)N[C@@H](CC(N)=O)C(=O)N[C@@H](CCCCN)C(N)=O)C(C)C)C(C)C)C(C)C)[C@@H](C)O |

Reference: ChEMBL document CHEMBL1138520, “Molecular and conformational determinants of pituitary adenylate cyclase-activating polypeptide (PACAP) for activation of the PAC1 receptor” (J Med Chem, 2009)
